ChEMBL document CHEMBL3352416, “Discovery of carbohybrid-based 2-aminopyrimidine analogues as a new class of rapid-acting antimalarial agents using image-based cytological profiling assay” (J Med Chem, 2014)
Calls of active or inactive are those of the source. The calls are words filed in the database; no cut-off is given here.

Tests used:
Plasmodium falciparum [1] = assay: Antimalarial activity against Plasmodium falciparum K1 by automated image mining based cytological profiling assay; type: functional, organism-based
In short: (§1)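 Parasite cultures in 384-well format, read by automated imaging. Infected erythrocytes detected by DAPI nuclear staining against WGA-AlexaFluor 488 host-cell stain, and viability by Mitotracker Red CMXRos. Total culture parasitaemia quantified. EC50 given as mean±SD of two independent experiments, each in duplicate.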

Plasmodium falciparum [2] = assay: Antimalarial activity against Plasmodium falciparum W2 by automated image mining based cytological profiling assay; type: functional, organism-based; in short: as §1
Plasmodium falciparum [3] = assay: Antimalarial activity against Plasmodium falciparum HB3 by automated image mining based cytological profiling assay; type: functional; in short: as §1
[4] = Selectivity index, ratio of CC50 for human HepG2 cells to EC50 for Plasmodium falciparum; type: toxicity, cell-based; details: read-out: Ratio CC50/EC50
In short: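 Ratio of HepG2 CC50 (resazurin assay) to the highest EC50 among P. falciparum K1, HB3 and W2. Parasite EC50 values are means of two independent experiments, each run in duplicate.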

Plasmodium falciparum [5] = assay: Antimalarial activity against tightly synchronized Plasmodium falciparum K1 assessed as parasite stage accumulation index at early ring stages at 10 uM treated at 6 to 30 hrs post-invasion by automated image mining based cytological profiling assay; type: functional, organism-based
Plasmodium falciparum [6] = assay: Antimalarial activity against tightly synchronized Plasmodium falciparum K1 assessed as parasite stage accumulation index at late ring stages at 10 uM treated at 6 to 30 hrs post-invasion by automated image mining based cytological profiling assay; type: functional, organism-based
Plasmodium falciparum [7] = assay: Antimalarial activity against tightly synchronized Plasmodium falciparum K1 assessed as parasite stage accumulation index at trophozoites stages at 10 uM treated at 6 to 30 hrs post-invasion by automated image mining based cytological profiling assay; type: functional, organism-based
Plasmodium falciparum [8] = assay: Antimalarial activity against tightly synchronized Plasmodium falciparum K1 assessed as parasite stage accumulation index at schizonts stages at 10 uM treated at 6 to 30 hrs post-invasion by automated image mining based cytological profiling assay; type: functional, organism-based
[9] = Stability in human liver microsomes assessed as remaining compound level at 1 uM incubated for 5 mins in presence of NADPH measured after 30 mins by LC/MS/MS method; type: ADME; details: read-out: Stability
In short: (§2)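 Percent parent compound remaining after 30 min incubation with liver microsomes; n = 3.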

[10] = Stability in mouse liver microsomes assessed as remaining compound level at 1 uM incubated for 5 mins in presence of NADPH measured after 30 mins by LC/MS/MS method; type: ADME; details: read-out: Stability; in short: as §2
[11] = Tmax in Sprague-Dawley rat at 1 mg/kg, ip; type: ADME, organism-based; set-up: dose 1 mg/kg, route intraperitoneal; details: in vivo
[12] = Tmax in Sprague-Dawley rat at 5 mg/kg, ip; type: ADME, organism-based; set-up: dose 5 mg/kg, route intraperitoneal; details: in vivo
[13] = Cmax in Sprague-Dawley rat at 1 mg/kg, ip; type: ADME, organism-based; set-up: dose 1 mg/kg, route intraperitoneal; details: in vivo
[14] = Cmax in Sprague-Dawley rat at 5 mg/kg, ip; type: ADME, organism-based; set-up: dose 5 mg/kg, route intraperitoneal; details: in vivo
[15] = AUC in Sprague-Dawley rat at 1 mg/kg, ip; type: ADME, organism-based; set-up: dose 1 mg/kg, route intraperitoneal; details: plasma
[16] = AUC in Sprague-Dawley rat at 5 mg/kg, ip; type: ADME, organism-based; set-up: dose 5 mg/kg, route intraperitoneal; details: plasma
[17] = Half life in Sprague-Dawley rat at 1 mg/kg, ip; type: ADME, organism-based; set-up: dose 1 mg/kg, route intraperitoneal; details: in vivo
[18] = Half life in Sprague-Dawley rat at 5 mg/kg, ip; type: ADME, organism-based; set-up: dose 5 mg/kg, route intraperitoneal; details: in vivo
Plasmodium chabaudi [19] = assay: Antimalarial activity against Plasmodium chabaudi infected in BALB/c mouse assessed as reduction in parasitaemia level treated intraperitoneally on day 1 to day 3 post-infection measured on day 4 post-infection by Giemsa staining based light microscopy; type: functional
In short: (§3)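 Groups of five BALB/c mice infected i.p. with 2 × 10^7 P. chabaudi-parasitized erythrocytes. Day 1 pre-treatment parasitaemia read from tail-blood thin smears, then i.p. dosing at 0.03, 0.3, 3, 10 or 30 mg/kg, repeated for two more days. Day 4 parasitaemia scored by light microscopy of Giemsa-stained thin smears; dose-response evaluated by probit analysis.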

Plasmodium chabaudi [20] = assay: Antimalarial activity against Plasmodium chabaudi infected in BALB/c mouse assessed as reduction in accumulation of ring-stage parasites level at 3 to 30 mg/kg, ip treated on day 1 to day 3 post-infection measured on day 4 post-infection by Giemsa staining based light microscopy; type: functional, organism-based; in short: as §3
Plasmodium chabaudi [21] = assay: Antimalarial activity against Plasmodium chabaudi infected in BALB/c mouse assessed as reduction in blood parasitaemia level at 3 to 30 mg/kg, ip treated on day 1 to day 3 post-infection measured on day 4 post-infection by Giemsa staining based light microscopy; type: functional, organism-based; in short: as §3

EC50 (Plasmodium falciparum [1]): 0.116 µM | EC50 (Plasmodium falciparum [2]): 0.104 µM | EC50 (Plasmodium falciparum [3]): 0.104 µM | remaining at 30 min, 1 µM [9]: 88.1% | remaining at 0.5 h, 1 µM [10]: 88.6% | Tmax [11]: 1 h | Tmax [12]: 1 h | Cmax [13]: 1800 ng/mL | Cmax [14]: 12900 ng/mL | AUC [15]: 9790 ng·h/mL | AUC [16]: 41300 ng·h/mL | half-life [17]: 10.3 h | half-life [18]: 10.6 h
Compound: COc1ccc(CO[C@H]([C@H](OCc2ccc(OC)cc2)c2cnc(N(C)C)nc2)[C@@H](COC(c2ccccc2)(c2ccccc2)c2ccccc2)OS(C)(=O)=O)cc1
selectivity ratio [4]: > 680 | Activity (Plasmodium falciparum [5]): Active | Activity (Plasmodium falciparum [6]): Active | Activity (Plasmodium falciparum [7]): Active | Activity (Plasmodium falciparum [8]): Active | inhibition (Plasmodium chabaudi [19]): Dose dependent effect | ED50 (Plasmodium chabaudi [19]; ip): 0.32 mg/kg | inhibition (Plasmodium chabaudi [20]): Active | inhibition (Plasmodium chabaudi [21]): Active
